Measured values: ChEMBL document CHEMBL3797120, “Identification of 1,2,3-triazole derivatives that protect pancreatic β cells against endoplasmic reticulum stress-mediated dysfunction and death through the inhibition of C/EBP-homologous protein expression” (Bioorg Med Chem, 2016)

Legend:
[1] = tested on: INS1; assay: Cytoprotective activity in endoplasmic reticulum stressed rat INS-1 cells assessed as rescue from tunicamycin-mediated reduction in cell viability at 40 uM after 72 hrs by CellTiter-Glo assay relative to control; assay type: functional
How it was run: (§1)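 INS-1 cells seeded at 3 × 10³/well and exposed for 72 h to Tm 0.1 μg/ml plus compound. Viability measured as ATP by CellTiter-Glo. Tm alone was set to 0% and DMSO without Tm to 100% rescue. Values are the mean of three experiments. EC50 was derived for survival.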

[2] = tested on: INS1; assay: Cytoprotective activity in endoplasmic reticulum stressed rat INS-1 cells assessed as rescue from tunicamycin-mediated reduction in cell survival after 72 hrs by CellTiter-Glo assay; conditions: INS1, 72 h
[3] = tested on: INS1; assay: Cytoprotective activity in endoplasmic reticulum stressed rat INS-1 cells assessed as rescue from tunicamycin-mediated reduction in cell viability at 20 uM after 72 hrs by CellTiter-Glo assay relative to control; assay type: functional; how it was run: as §1
[4] = tested on: INS1; assay: Cytoprotective activity in endoplasmic reticulum stressed rat INS-1 cells assessed as rescue from tunicamycin-mediated reduction in cell viability at 10 uM after 72 hrs by CellTiter-Glo assay relative to control; assay type: functional; how it was run: as §1
[5] = tested on: INS1; assay: Cytoprotective activity in endoplasmic reticulum stressed rat INS-1 cells assessed as rescue from tunicamycin-mediated reduction in cell viability at 5 uM after 72 hrs by CellTiter-Glo assay relative to control; assay type: functional; how it was run: as §1

Cc1ccccc1NC(=O)c1nnn(-c2ccccc2F)c1C
%max [1]: 40% | EC50 [2]: 8 µM

CCc1cccc(C)c1NC(=O)c1nnn(-c2ccccc2OC)c1C
%max [3]: 38% | EC50 [2]: 1 µM

Cc1c(Cl)cccc1NC(=O)c1nnn(-c2ccc(F)cc2)c1C
%max [3]: 87% | EC50 [2]: 8.4 µM

COc1ccccc1-n1nnc(C(=O)Nc2c(C)cccc2C)c1C
%max [4]: 28% | EC50 [2]: 0.6 µM

Cc1c(Cl)cccc1NC(=O)c1nnn(-c2ccccc2F)c1C
%max [3]: 92% | EC50 [2]: 6.5 µM

CCc1cccc(C)c1NC(=O)c1nnn(-c2ccccc2Cl)c1C
%max [1]: 55% | EC50 [2]: 2.5 µM

CCc1cccc(C)c1NC(=O)c1nnn(-c2ccc(C)cc2)c1C
%max [1]: 82%

CCc1ccc(-n2nnc(C(=O)Nc3ccc(OC)cc3)c2C)cc1
%max [5]: 21%

CCc1ccc(-n2nnc(C(=O)Nc3cccc(OC)c3)c2C)cc1
%max [4]: 31% | EC50 [2]: 3.7 µM

CCc1ccc(-n2nnc(C(=O)Nc3ccc(F)cc3)c2C)cc1
%max [4]: 82% | EC50 [2]: 2.7 µM

CCc1cccc(C)c1NC(=O)c1nnn(-c2ccc(F)cc2)c1C
%max [3]: 28%

CCc1ccc(-n2nnc(C(=O)Nc3c(C)cccc3C)c2C)cc1
%max [3]: 80% | EC50 [2]: 4.6 µM

CCc1ccc(-n2nnc(C(=O)Nc3ccccc3C)c2C)cc1
%max [4]: 62% | EC50 [2]: 3.2 µM

Cc1cccc(C)c1NC(=O)c1nnn(-c2ccc(Cl)cc2)c1C
%max [1]: 57% | EC50 [2]: 5.2 µM

CCc1ccc(-n2nnc(C(=O)Nc3ccccc3Cl)c2C)cc1
%max [5]: 19% | EC50 [2]: 0.6 µM

CCc1ccc(-n2nnc(C(=O)Nc3cccc(C)c3)c2C)cc1
%max [5]: 72% | EC50 [2]: 2.1 µM

Cc1c(C(=O)Nc2ccc(F)cc2)nnn1-c1ccc(C(C)C)cc1
%max [4]: 29% | EC50 [2]: 3.5 µM

CCCCc1ccc(-n2nnc(C(=O)Nc3ccccc3F)c2C)cc1
%max [4]: 30% | EC50 [2]: 3.5 µM

Cc1ccc(-n2nnc(C(=O)Nc3cccc(Cl)c3C)c2C)c(C)c1
%max [4]: 92% | EC50 [2]: 2.5 µM

CCc1ccc(-n2nnc(C(=O)Nc3ccccc3CC)c2C)cc1
%max [4]: 91% | EC50 [2]: 4.2 µM

Cc1ccccc1NC(=O)c1nnn(-c2ccc(C(C)C)cc2)c1C
%max [4]: 54% | EC50 [2]: 2.6 µM

Cc1ccc(-n2nnc(C(=O)Nc3cccc(Cl)c3C)c2C)cc1
%max [4]: 56% | EC50 [2]: 2.8 µM

Cc1cccc(C)c1NC(=O)c1nnn(-c2cccc(Cl)c2C)c1C
%max [1]: 88% | EC50 [2]: 9 µM

CCOc1ccccc1-n1nnc(C(=O)Nc2cccc(Cl)c2C)c1C
%max [3]: 52% | EC50 [2]: 8.7 µM

Cc1ccc(-n2nnc(C(=O)Nc3c(C)cccc3C)c2C)cc1
%max [3]: 73% | EC50 [2]: 1.7 µM

CCc1ccc(-n2nnc(C(=O)Nc3cccc(Cl)c3C)c2C)cc1
%max [4]: 88% | EC50 [2]: 7.8 µM

CCc1cccc(C)c1NC(=O)c1nnn(-c2ccccc2)c1C
%max [1]: 36% | EC50 [2]: 5.8 µM

Cc1ccc(-n2nnc(C(=O)Nc3ccccc3C)c2C)cc1C
%max [4]: 56% | EC50 [2]: 3.1 µM

CCc1ccc(-n2nnc(C(=O)Nc3ccc(C)cc3)c2C)cc1
%max [4]: 18%

CCc1cccc(C)c1NC(=O)c1nnn(-c2ccc(OC)cc2)c1C
%max [3]: 39%

Cc1cccc(C)c1NC(=O)c1nnn(-c2ccccc2Cl)c1C
%max [1]: 44% | EC50 [2]: 9.1 µM

Cc1cccc(NC(=O)c2nnn(-c3ccc(C(C)C)cc3)c2C)c1
%max [4]: 35% | EC50 [2]: 3.2 µM

CCc1ccc(-n2nnc(C(=O)Nc3ccc(NC(C)=O)cc3)c2C)cc1
%max [4]: 15%

Cc1cccc(C)c1NC(=O)c1nnn(-c2ccccc2F)c1C
%max [1]: 23% | EC50 [2]: 1.4 µM

CCc1cccc(C)c1NC(=O)c1nnn(-c2ccc(Cl)cc2)c1C
%max [1]: 66%

CCOc1ccccc1-n1nnc(C(=O)Nc2c(C)cccc2CC)c1C
%max [1]: 50%

CCc1ccc(-n2nnc(C(=O)Nc3ccc(Cl)cc3Cl)c2C)cc1
%max [4]: 12%

COc1ccc(-n2nnc(C(=O)Nc3cccc(Cl)c3C)c2C)cc1
%max [3]: 81% | EC50 [2]: 5.2 µM
